# Test results: ChEMBL document CHEMBL4477216, “Discovery and Optimization of Small Molecule Splicing Modifiers of Survival Motor Neuron 2 as a Treatment for Spinal Muscular Atrophy” (J Med Chem, 2016)
# What was measured:
# Homo sapiens [1] = species: Homo sapiens; assay: Inhibition of mRNA splicing of SMN2 exon 7 in GM03813 fibroblasts derived from SMA patient assessed as maximum fold increase of SMN protein level by 1.5 times after 24 hrs by HTRF assay relative to control
# Homo sapiens [2] = species: Homo sapiens; assay: Inhibition of mRNA splicing of SMN2 exon 7 in GM03813 fibroblasts derived from SMA patient assessed as compound concentration required to increase SMN protein level by 1.5 times after 24 hrs by HTRF assay
# Homo sapiens [3] = species: Homo sapiens; assay: Inhibition of mRNA splicing of human SMN2 exon 7 transfected in HEK293H cells assessed as compound concentration required to increase full-length SMN2 mRNA level by 1.5 times after 24 hrs by RT-qPCR analysis relative to GAPDH; format: cell-based
# Procedure, shortened: (§1)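 HEK293H cells stably carrying the SMN2 minigene (exon 6 to 5' exon 8 fused to firefly luciferase) were plated and held for 6 h, then treated 24 h in duplicate at varying concentrations (0.5% DMSO). Full-length minigene mRNA and GAPDH were quantified by TaqMan RT-qPCR using actual PCR efficiencies. Results were normalized to GAPDH and DMSO and expressed as fold change versus DMSO.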
# Homo sapiens [4] = species: Homo sapiens; assay: Inhibition of mRNA splicing of human SMN2 exon 7 transfected in HEK293H cells assessed as maximum fold of increase in full-length SMN2 mRNA level after 24 hrs by RT-qPCR analysis relative to control; format: cell-based; procedure, shortened: as §1
# Homo sapiens [5] = species: Homo sapiens; assay: Inhibition of mRNA splicing of human SMN2 exon 7 transfected in HEK293H cells assessed as compound concentration required to increase full-length SMN2 mRNA level by 1.5 times after 24 hrs by RT-qPCR analysis; format: cell-based; procedure, shortened: as §1
# Homo sapiens [6] = species: Homo sapiens; assay: Inhibition of mRNA splicing of human SMN2 exon 7 transfected in HEK293H cells assessed as maximum fold of increase in full-length SMN2 mRNA level after 24 hrs by RT-qPCR analysis relative to GAPDH; format: cell-based; procedure, shortened: as §1
# [7] = Protein binding in human plasma; format: ADME, cell-free; conditions: read-out: PPB (converted)
# [8] = Apparent permeability in human Caco2 cells; format: ADME, cell-based; conditions: Caco-2
# Procedure, shortened: (§2)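 Bidirectional permeability was measured across a Caco-2 cell monolayer. Papp was reported, and efflux was expressed as the B-A/A-B ratio.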
# [9] = Ratio of drug level in brain to plasma of Sprague-Dawley rat at 10 mg/kg, po measured at 6 hrs; format: ADME, organism-based; conditions: brain and plasma, read-out: BPR
# Procedure, shortened: (§3)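 Male Sprague-Dawley rats got a single oral 10 mg/kg dose as a suspension in 0.5% hydroxypropyl methylcellulose with 0.1% Tween-80. Plasma was sampled at several time points up to 6 h post dose to give AUC0-6h. Total brain concentration was taken at 6 h to give the brain/plasma ratio.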
# [10] = Efflux ratio of apparent permeability from basolateral to apical over apical to basolateral side in human Caco2 cells; format: ADME, cell-based; conditions: Caco-2; procedure, shortened: as §2
# [11] = AUC (0 to 6 hrs) in Sprague-Dawley rat at 10 mg/kg, po; format: ADME, organism-based; parameters: dose 10 mg/kg, time < 6 hr, route oral; conditions: in vivo; procedure, shortened: as §3
SMILES,EC1.5 (Homo sapiens [2]),EC1.5 (Homo sapiens [3]),also measured
COc1ccc(-c2nc3ccc(N4CCNCC4)cc3[nH]c2=O)cc1OC,> 10000 nM,2200 nM,fold change (FC) (Homo sapiens [1]): 1.1
Cc1cn2cc(-c3cc4ccc(N5CCN[C@@H](C)C5)cc4oc3=O)nc2c(C)n1,5 nM,1 nM,
CN(C)c1ccc2cc(-c3nc4ccccc4o3)c(=O)oc2c1,,22000 nM,fold change (FC) (Homo sapiens [4]): 1.2; EC1.5 (Homo sapiens [5]): > 32 µM; fold change (FC) (Homo sapiens [6]): 1.5
Cc1cn2nc(-c3cc(=O)n4cc(N5CCN6CCC[C@H]6C5)ccc4n3)cc2c(C)n1,150 nM,120 nM,
Cc1cn2cc(-c3cc4ccc(N5CCNCC5)cc4c(=O)o3)nc2c(C)n1,39 nM,8 nM,fraction unbound [7]: 0.1; Papp [8]: 4.4 ×10⁻⁶ cm/s; Kp at 6 h [9]: 0.6; efflux ratio [10]: 2.6; AUC(0-t) at 6 h [11]: 280 ng·h/mL
Cc1cn2nc(-c3cc(=O)n4cc(N5CCN(C)CC5)ccc4n3)cc2cn1,300 nM,,AUC(0-t) at 6 h [11]: < 10 ng·h/mL
Cc1cn2cc(-c3cc4ccc(N5CCN(C)[C@@H](C)C5)cc4oc3=O)nc2c(C)n1,63 nM,,Kp at 6 h [9]: 19; AUC(0-t) at 6 h [11]: 260 ng·h/mL
Cc1cn2nc(-c3cc(=O)n4cc(N5CCC(N(C)C)CC5)ccc4n3)cc2c(C)n1,130 nM,20 nM,
COc1ccc(-c2cc(=O)n3cc(N4CCNCC4)ccc3c2)cc1OC,2500 nM,920 nM,fold change (FC) (Homo sapiens [1]): 1.6
Cc1cn2cc(-c3cc(=O)n4cc(N5CCNCC5)ccc4n3)cc(C)c2n1,60 nM,48 nM,
O=c1oc2cc(N3CCNCC3)ccc2cc1-c1ccccc1,> 10000 nM,> 32000 nM,fold change (FC) (Homo sapiens [1]): 1
COc1ccc(-c2cc3ccc(N4CCNCC4)cn3c(=O)n2)cc1OC,> 10000 nM,> 10000 nM,fold change (FC) (Homo sapiens [1]): 1
Cc1cn2nc(-c3cc(=O)n4cc(N5CCN(C6CC6)CC5)ccc4n3)cc2c(C)n1,690 nM,380 nM,
Cc1cn2nc(-c3cc(=O)n4cc(N5CCN[C@H](C)C5)ccc4n3)cc2c(C)n1,71 nM,11 nM,
Cc1cn2nc(-c3cc(=O)n4cc(N5CCN[C@@H](C)C5)ccc4n3)cc2c(C)n1,160 nM,19 nM,
O=c1oc2cc(N3CCOCC3)ccc2cc1-c1nc2ccccc2o1,,> 32000 nM,fold change (FC) (Homo sapiens [4]): 1.1; EC1.5 (Homo sapiens [5]): > 32 µM; fold change (FC) (Homo sapiens [6]): 1
O=c1oc2cc(N3CCCCC3)ccc2cc1-c1nc2ccccc2o1,,> 32000 nM,fold change (FC) (Homo sapiens [4]): 1; EC1.5 (Homo sapiens [5]): > 32 µM; fold change (FC) (Homo sapiens [6]): 1
Cc1cn2cc(-c3cc(=O)n4cc(N5CCNCC5)ccc4n3)nc2c(C)n1,430 nM,180 nM,
Cc1cn2cc(-c3cc4ccc(CCCN(C)C)cc4oc3=O)nc2c(C)n1,220 nM,58 nM,

# Further lines, with some results ahead:
EC1.5 (Homo sapiens [2]),SMILES,EC1.5 (Homo sapiens [3]),also measured
> 10000 nM,O=c1oc2cc(N3CCNCC3)ccc2cc1-c1nc2ccccc2s1,1000 nM,fold change (FC) (Homo sapiens [1]): 1
> 10000 nM,O=c1oc2cc(N3CCNCC3)ccc2cc1-c1nc2ccccc2o1,8700 nM,fold change (FC) (Homo sapiens [4]): 7; fold change (FC) (Homo sapiens [1]): 1; EC1.5 (Homo sapiens [5]): 10 µM; fold change (FC) (Homo sapiens [6]): 25
120 nM,O=c1oc2cc(N3CCNCC3)ccc2cc1-c1cn2ccncc2n1,70 nM,
5 nM,Cc1cn2cc(-c3cc4ccc(N5CCNCC5)cc4oc3=O)nc2cn1,2 nM,
160 nM,Cc1ccc2nc(-c3cc4ccc(N5CCNCC5)cc4oc3=O)cn2c1,140 nM,
> 10000 nM,COc1ccc(-c2cc3ccc(N4CCNCC4)cc3oc2=O)cc1OC,620 nM,fold change (FC) (Homo sapiens [1]): 1.3
> 10000 nM,O=c1oc2cc(N3CCNCC3)ccc2cc1-c1nc2ccccc2[nH]1,430 nM,fold change (FC) (Homo sapiens [1]): 1.2
69 nM,Cc1cn2cc(-c3cc4ccc(N5CCN(C)CC5)cc4oc3=O)nc2cn1,,fraction unbound [7]: 0.03; Papp [8]: 2.7 ×10⁻⁶ cm/s; efflux ratio [10]: 0.74; AUC(0-t) at 6 h [11]: < 10 ng·h/mL
210 nM,CCc1nc(C)cn2cc(-c3cc4ccc(N5CCNCC5)cc4oc3=O)nc12,10 nM,
29 nM,Cc1cn2cc(-c3cc4ccc(N5CCNCC5)cc4oc3=O)cc2c(C)n1,4 nM,
